Experiments:
flayed duplex molecule = assay: 2-AP fluorescence quenching, flayed duplex; assay type: binding; conditions: Flayed-4AP4 and Flayed-1AP1
How it was run: (§1)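 Substrates were annealed from oligos (boiled 5 min, slow-cooled), gel-purified on native 12% PAGE and quantified spectrophotometrically. After ≥10 min equilibration, emission was read at 330–430 nm (excitation 315 nm). Adenine-substituted spectra were subtracted, and fold decrease at 370 nm was taken versus no peptide.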

[1] = tested on: replication fork substrate; assay: 2-AP fluorescence quenching, replication fork; assay type: binding
How it was run: as §1

RuvABC complex = conditions: cited from earlier work
protein-free HJ DNA [2] = assay: peptide/RecG band shift assay on HJ; assay type: binding; conditions: read-out: dissociation constant (Kd) by band shift assay; peptide dimer, HJ
RecG/HJ complex = assay: displacement of RecG from HJ DNA; assay type: binding, Escherichia coli; conditions: 0.1 μM (WRWYCR)2
RecG helicase = conditions: cited from earlier work
[3] = tested on: fork substrate with only the leading strand; assay: 2-AP fluorescence quenching, leading strand fork; assay type: binding
How it was run: as §1

protein-free HJ DNA [4] = conditions: cited from earlier work
[5] = tested on: RecG binding to HJ substrate; conditions: cited from earlier work
[6] = tested on: 1AP1 oligonucleotide alone (ssDNA); assay: 2-AP fluorescence quenching, single oligonucleotide; assay type: binding
Complete fork = assay: 2-AP titration Kd, complete fork; assay type: binding; conditions: Kd ratio, n = 1
How it was run: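 Each substrate carried 2-AP at strand 4, position 2 and was used at 0.1 μM in 20 mM Tris-HCl pH 7.8, 25 mM NaCl, 1 mM EDTA, 1.6% DMSO at 24°C. Peptide dimer added in 2-fold steps from 0.003125 μM, 3 min each. Excitation 315 nm, emission 330–430 nm. Adenine background subtracted, 365–375 nm averaged. Fc fitted by least squares to pooled 2–3 dilution series. Value given as Kd relative to HJ Kd.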

[7] = tested on: replication fork substrates; conditions: ref K. Kepple, Ph.D. Thesis, 2006; cited from earlier work
[8] = tested on: central thymine bases of HJ; conditions: bound to HJ; cited from earlier work

## (WRWYCR)2 (disulfide)
Flayed duplex molecule
  2-AP quenching: only weakly quenched
[1]; Fork-1AP1 (central base), 0.05 μM dimer, 0.25:1
  fold decrease in 2-AP fluorescence at 370 nm: 1.0 fold
[1]; Fork-1AP1 (central base), 0.2 μM dimer, 1:1
  fold decrease in 2-AP fluorescence at 370 nm: 1.0 fold
[1]; Fork-1AP1 (central base), 0.8 μM dimer, 4:1
  fold decrease in 2-AP fluorescence at 370 nm: 1.2 fold
[1]; Fork-3AP2, 0.2 μM dimer, 1:1
  fold decrease in 2-AP fluorescence at 370 nm: 1.0 fold
[1]; Fork-3AP2, 1.6 μM dimer, 8:1
  fold decrease in 2-AP fluorescence at 370 nm: 1.2 fold
[1]; Fork-4AP1 (central base), 0.05 μM dimer, 0.25:1
  fold decrease in 2-AP fluorescence at 370 nm: 1.0 fold
[1]; Fork-4AP1 (central base), 1.6 μM dimer, 8:1
  fold decrease in 2-AP fluorescence at 370 nm: 1.7 fold
[1]; Fork-4AP2 (central base), 0.05 μM dimer, 0.25:1
  fold decrease in 2-AP fluorescence at 370 nm: 1.0 fold
[1]; Fork-4AP2 (central base), 0.2 μM dimer, 1:1
  fold decrease in 2-AP fluorescence at 370 nm: 1.0 fold
[1]; Fork-4AP3, 0.05 μM dimer, 0.25:1
  fold decrease in 2-AP fluorescence at 370 nm: 1.0 fold
[1]; Fork-4AP3, 0.2 μM dimer, 1:1
  fold decrease in 2-AP fluorescence at 370 nm: 1.0 fold
[1]; Fork-4AP3, 0.8 μM dimer, 4:1
  fold decrease in 2-AP fluorescence at 370 nm: 1.2 fold
[1]; Fork-4AP4, 0.05 μM dimer, 0.25:1
  fold decrease in 2-AP fluorescence at 370 nm: 1.0 fold
[1]; Fork-4AP4, 0.2 μM dimer, 1:1
  fold decrease in 2-AP fluorescence at 370 nm: 1.0 fold
[1]; Fork-4AP4, 0.8 μM dimer, 4:1
  fold decrease in 2-AP fluorescence at 370 nm: 1.0 fold
[1]; Fork-4AP4, 1.6 μM dimer, 8:1
  fold decrease in 2-AP fluorescence at 370 nm: 1.2 fold
RuvABC complex
  inhibition of HJ resolution by RuvABC: inhibit
RuvABC complex; read-out: IC50, RuvABC
  IC50: ~50 nM
protein-free HJ DNA [2]
  Kd: 12.5 nM
RecG/HJ complex
  disappearance of band with two RecG monomers per HJ: takes far longer to disappear
RecG helicase
  inhibition of unwinding of branched DNA substrates by RecG: inhibit unwinding of branched DNA substrates
RecG helicase; fork with only lagging vs only leading strand
  inhibition of RecG by fork type: inhibits RecG most on a fork substrate with only the lagging strand and least on a fork substrate with only the leading strand
[3]; Lead-1AP1 (central base), 0.05 μM dimer, 0.25:1
  fold decrease in 2-AP fluorescence at 370 nm: 1.0 fold
[3]; Lead-1AP1 (central base), 1.6 μM dimer, 8:1
  fold decrease in 2-AP fluorescence at 370 nm: 1.3 fold
[3]; Lead-4AP1 (central base), 0.05 μM dimer, 0.25:1
  fold decrease in 2-AP fluorescence at 370 nm: 1.0 fold
[3]; Lead-4AP1 (central base), 0.8 μM dimer, 4:1
  fold decrease in 2-AP fluorescence at 370 nm: 1.3 fold
[3]; Lead-4AP1 (central base), 1.6 μM dimer, 8:1
  fold decrease in 2-AP fluorescence at 370 nm: 1.7 fold
[3]; Lead-4AP1, Lead-4AP2 and Lead-4AP3
  2-AP quenching: all quenched by the peptide
[3]; Lead-4AP2 (central base), 0.05 μM dimer, 0.25:1
  fold decrease in 2-AP fluorescence at 370 nm: 1.0 fold
[3]; Lead-4AP2 (central base), 0.8 μM dimer, 4:1
  fold decrease in 2-AP fluorescence at 370 nm: 1.2 fold
[3]; Lead-4AP3, 0.05 μM dimer, 0.25:1
  fold decrease in 2-AP fluorescence at 370 nm: 1.0 fold
[3]; Lead-4AP3, 0.8 μM dimer, 4:1
  fold decrease in 2-AP fluorescence at 370 nm: 1.2 fold
[3]; Lead-4AP4, 0.2 μM dimer, 1:1
  fold decrease in 2-AP fluorescence at 370 nm: 1.0 fold
[3]; Lead-4AP4, 1.6 μM dimer, 8:1
  fold decrease in 2-AP fluorescence at 370 nm: 1.2 fold
[3]; Lead-4AP4 and Lead-1AP1
  2-AP quenching: less sensitive
protein-free HJ DNA [4]
  binding to free HJ DNA: bind specifically to free HJ DNA
  effect of Mg^2+ or spermidine on HJ binding: strongly inhibited
[5]
  complexes formed when peptide and RecG are added together to HJ: mostly peptide–HJ complexes
[6]; 8-fold molar excess of peptide, data not shown
  2-AP quenching: no significant quenching
[6]; 16-fold peptide excess
  2-AP quenching: Quenching begins
[6]; 32-fold excess
  2-AP quenching: increases
Complete fork
  Fold reduced versus HJ: 4.4
[7]
  binding to replication forks by band shift: unable to detect binding
[8]
  increase in KMnO4 sensitivity of central thymine bases: ~2 fold
